p-CIP stab down: lowers stability of the mouse p/CIP coactivator protein. decrease of EGFP signal, % at 10 µM. Q05BA5. F442A p/CIP-EGFP cells, EGFP fluorescence, 16 h. AID 1984. actives 0.01% (n = 290,000);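 active = EGFP signal decrease of at least 30% at 10 µM or well 3 SD below plate mean, unless failing retest; inactive = the rest, including hits failing retest or dose response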
Rce1 inhib: yeast Ras-converting enzyme inhibition; Q03530; yeast membranes, quenched prenylated peptide cleavage fluorescence; calls only; actives 0.27% (n = 290,000); AID 2563;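 active = fall in fluorescence gain of 50% or more versus controls, with final raw signal at or below 3038400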;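 also: plate controls were neutral control wells for no effect and wells lacking membranes for full effect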
procasp7 counter: counter-screen: procaspase-7 (human) activation | P55210 | recombinant procaspase-7, Ac-DEVD-pNA absorbance 405 nm; D23A/D198A/D206A triple mutant, cannot self-cleave; scale: DMSO 0, 5 µM enzyme 100 | activation, % at 8.5 µM | actives 0.093% (n = 330,000);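 active = percent activation above the screen-wide mean plus 3 SD, cut at about 25% in these data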
Target sequence (P55210 whole entry D23A/D198A/D206A): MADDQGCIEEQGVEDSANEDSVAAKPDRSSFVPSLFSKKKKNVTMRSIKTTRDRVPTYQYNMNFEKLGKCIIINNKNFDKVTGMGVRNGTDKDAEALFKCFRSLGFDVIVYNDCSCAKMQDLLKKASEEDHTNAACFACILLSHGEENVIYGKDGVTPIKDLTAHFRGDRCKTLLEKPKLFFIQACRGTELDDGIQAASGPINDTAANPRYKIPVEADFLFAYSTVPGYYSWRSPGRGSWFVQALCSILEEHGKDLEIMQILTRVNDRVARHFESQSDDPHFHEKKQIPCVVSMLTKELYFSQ
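Material: Procaspase-7 triple mutant (PC-7 D3A) | Quantity: 2 µM procaspase-7 mutant as dispensed | Reagent: DEVD-pNA substrate | Times: 1 h preincubation, 2 h reaction | Technique: 405 nm absorbance of p-nitroaniline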
Lipid droplet: modulators of hepatic lipid droplet formation. AML12 mouse hepatocytes, oleate lipid droplets, BODIPY imaging. inhibition, % at 6.5 µM. actives 0.4% (n = 240,000). AID 1656;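 active = lipid droplet intensity inhibited by at least 50%, with more than 500 cells counted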
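Technique: fluorescence imaging, 20x objective, two fields per well / Assay system: AML12 hepatocytes (mouse) / Measure: % inhibition of lipid droplet signal / Doses: 6.5 µM single-point dosing / Incubation: overnight exposure / Reagent: 100 µM oleic acid challenge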
FXN GAA850 act: frataxin GAA850 promoter activation | activation, % at 6 µM | HEK293 lucGAA850 FXN promoter luciferase reporter, 24 h; percent of 10 µM SAHA response | actives 0.56% (n = 360,000) | AID 540364;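 active = activation above the average of all compounds screened plus 3 SD, cutoff fixed separately per campaign, cut at about 7.5% in these data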;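 also: 0% = DMSO wells and 100% = 10 µM SAHA wells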
proCasp3 act: activators of human procaspase-3; activation, % at 8.5 µM; P42574; actives 0.11% (n = 330,000); recombinant procaspase-3 D3A, Ac-DEVD-pNA absorbance 405 nm;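 active = activation above the mean of all tested compounds plus 3 SD, cut at about 21% in these data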;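 also: 0% = DMSO alone and 100% = DMSO wells spiked with extra 5 µM PC-3 D3A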
Target sequence (P42574 whole entry D9A/D28A/D175A): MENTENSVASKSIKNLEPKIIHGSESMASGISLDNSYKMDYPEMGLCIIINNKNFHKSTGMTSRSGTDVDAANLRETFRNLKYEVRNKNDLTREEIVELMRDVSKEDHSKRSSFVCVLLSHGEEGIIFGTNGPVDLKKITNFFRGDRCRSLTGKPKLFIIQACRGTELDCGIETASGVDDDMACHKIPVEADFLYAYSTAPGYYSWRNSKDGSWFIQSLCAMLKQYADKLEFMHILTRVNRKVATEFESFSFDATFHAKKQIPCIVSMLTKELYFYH
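Technique: 405 nm absorbance of p-nitroaniline, reads at 0 and 120 min; Test system: Procaspase-3 D3A mutant; Incubation: 1 h enzyme-compound preincubation, then 2 h substrate reaction, 25 °C; Repeats: singlicate, each compound tested once; Benchmarks: low control DMSO wells, high control DMSO plus 5 µM PC-3 D3A.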
GAA30 counter: GAA30 FXN promoter activation counter-screen; shares compounds with FXN GAA850 act; HEK293 lucGAA30 FXN promoter luciferase, 24 h; DMSO = 0%, 5 µM ipriflavone = 100%; activation, % at 6 µM; actives 66% (n = 1,900);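 active = mean activation above the mean of solvent-only control wells plus 3 SD, cut at about 22% in these data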;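 also: counterscreen of GAA850 promoter hits where activity marks nonselective or luminescence artifacts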
GAA850 confirm: GAA850 FXN promoter activation confirmation. shares compounds with FXN GAA850 act. activation, % at 6 µM. HEK293 lucGAA850 FXN promoter luciferase reporter, 24 h; 100% = activation by SAHA. AID 588351. actives 86% (n = 1,900);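 active = mean activation above a set limit taken from the primary screen, cut at about 8% in these data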;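 also: 0% = DMSO wells and 100% = 10 µM SAHA wells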
* marks the source's active call; other numbers are inactive results; i = inactive; x = no result shown. An excerpt weighted towards active compounds, which were near 1.2% of everything screened.

SMILES	p-CIP stab down	Rce1 inhib	procasp7 counter	Lipid droplet	FXN GAA850 act	proCasp3 act	GAA30 counter	GAA850 confirm
COc1cc(C(=O)O[C@H]2CC(C)=CC[C@@]3(C)CC[C@@](O)(C(C)C)[C@H]23)ccc1O	-6	i	2	-27	16*	6	29*	8.1*
CCCCn1nnc(NC(=O)c2cc3ccccc3o2)n1	8	x	1	1	8.4*	5	82*	26*
O=C1[C@H]2[C@@H](c3ccc(F)cc3)N3C(=O)N(c4ccccc4)C(=O)[C@@]3(Cc3ccccc3)[C@H]2C(=O)N1C1CCCCC1	x	i	-5	x	10*	5	23*	7
COc1ccc(-n2c(C)cc(C(=O)CCl)c2C)cc1	-13	i	-7	-1	8.0*	-5	-70	31*
Nc1nc(Nc2ccccc2)sc1C(=O)c1ccccc1	-4	i	-1	5	22*	-3	102*	107*
COC(=O)c1cc(NC(=O)c2ccccc2)c(=O)oc1C	12	i	1	3	0	5	x	x
O=S(=O)(Nc1ccc(-c2nc3cccnc3s2)cc1)c1cccs1	2	i	11	8	3	3	x	x
O=C(N/N=C/c1ccccn1)c1cc(C2CC2)[nH]n1	5	i	14	6	7.6*	0	106*	38*
CCOC(=O)N1CCC(NC(=O)c2ccc3nc4ccccc4c(=O)n3c2)CC1	-20	i	x	x	x	x	x	x
O=C1c2cccc3c([N+](=O)[O-])ccc(c23)C(=O)N1CCc1ccccn1	-114	i	8	-5	1	-1	x	x
COc1ccc(-n2c(=O)c3ccccc3n(CC(=O)c3ccccc3)c2=O)cc1OC	-13	i	9	6	-2	7	x	x
O=C(CN(C1CCCCC1)S(=O)(=O)c1ccccc1)N1CCCC1	8	i	2	6	0	-8	x	x
CC(C)COC(=O)N1CCN(S(=O)(=O)c2ccc3c(c2)CCC3)CC1	x	x	4	x	-1	8	x	x
CC1Cc2ccccc2N1C(=O)COc1ccc2c(c1)OCO2 (centres undefined)	-11	i	6	-1	8.0*	4	79*	24*
CCCCNC(=O)C1(C)CCCCCN1Cc1cccc2c(OC)cc(C(=O)OCC)cc12 (centres undefined)	x	x	x	x	2	x	x	x
NC(Cc1ccc(Cl)cc1)c1csc(Nc2ccc(C(F)(F)F)cn2)n1 (centres undefined)	x	x	x	x	0	x	x	x
O=C(Nc1ncccc1O)c1ccc(S(=O)(=O)Nc2ccccc2)cc1	x	i	3	x	20*	7	52*	47*
COC(=O)c1ccc(CSc2ncnc3c2sc2nc(N4CCOCC4)c4c(c23)CCCC4)o1	x	i	1	x	13*	-7	12	15*
COc1ccc(-c2cc(=Nc3c(C)n(C)n(-c4ccccc4)c3=O)c3ccccc3o2)cc1	1	i	-52	0	3	4	x	x
Cc1ccc(O)c(C=Nc2cc(C)ccc2O)c1	-4	i	-12	-19	4	1	x	x
CNc1ccccc1C(=O)OC	2	i	-8	0	0	-3	x	x
COc1cc(C(=O)N2CCCC(c3cc(C(=O)NCc4ccc(F)cc4)no3)C2)cc(OC)c1C (centres undefined)	x	x	x	x	-1	x	x	x
COc1nc(=O)n(C2C=CC(=O)O2)cc1F (centres undefined)	x	x	x	x	14*	x	-20	0
COC(=O)[C@]1(Cc2ccccc2)N[C@H](CN(C)C(=O)Nc2ccc(Cl)cc2)[C@@H]2C(=O)N(Cc3ccccc3)C(=O)[C@@H]21	x	x	12	x	-2	3	x	x
COC(=O)[C@]1(C)N[C@H](CN(C)C(=O)Nc2ccc(Cl)cc2)[C@@H]2C(=O)N(Cc3ccccc3)C(=O)[C@@H]21	x	x	8	x	18*	-6	24*	13*
SMILES	p-CIP stab down	Rce1 inhib	procasp7 counter	Lipid droplet	FXN GAA850 act	proCasp3 act	GAA30 counter	GAA850 confirm
CC(NC(=O)COC(=O)[C@@H]1CCCN1S(=O)(=O)c1ccccc1F)C12CC3CC(CC(C3)C1)C2 (some centres undefined)	-3	i	6	5	8.8*	5	28*	15*
CC1(C(=O)NS(=O)(=O)c2ccc(Br)cc2)CCN1C(=O)Cc1ccsc1 (centres undefined)	x	x	x	x	1	x	x	x
CCN(CC)S(=O)(=O)c1ccc2c(c1)C(=NO)c1cc(S(=O)(=O)N(CC)CC)ccc1-2	-3	i	-7	-1	10*	-1	-11	19*
C(=N\Nc1ccccn1)/c1c[nH]c2ccccc12	-9	i	-1	-2	7.7*	5	76*	36*
CN(C)CCCN1C(=O)c2cccc3c([N+](=O)[O-])ccc(c23)C1=O	-39	x	3	8	7.7*	-10	-24	12*
CNc1nc(NCCOc2ccccc2Cl)c2sccc2n1	x	x	x	x	9.0*	x	24*	11*
O=C1/C(=C\c2ccc(O)c(O)c2)N=C2CCCCCN12	1	i	-17	-10	9.8*	-14	74*	19*
Cc1ccc2nc(SCC(=O)N/N=C/c3ccco3)cc(C)c2c1	-3	i	4	12	0	3	x	x
Cc1ccc(NC(=O)NC2CCCCCCC2)cc1C	-12	i	x	-20	9.7*	x	93*	36*
CCC(=O)N1CCc2cc(S(=O)(=O)CCC(=O)N3CCN(c4ccc(C(C)=O)cc4)CC3)ccc21	-8	i	-9	13	-2	2	x	x
O=C(Cc1nc2ccccc2[nH]c1=O)c1ccccc1	-49	x	x	-10	8.8*	x	140*	53*
CC(=O)Nc1ccc(CNc2nc3cc(-c4ccsc4)sc3c(=O)n2C)cc1	x	x	x	x	-1	x	x	x
O=C(NCC1COc2ccccc2O1)c1ccccc1 (centres undefined)	4	i	-2	x	7.6*	2	88*	27*
Cc1ccc(CNC(=O)Cn2ccc3cc(S(=O)(=O)N4CCCC4)ccc32)o1	-5	i	2	13	3	10	x	x
COc1ccccc1NS(=O)(=O)c1cccc(C(=O)N/N=C(\C)c2cccnc2)c1	x	x	-2	x	1	-3	x	x
Cc1ccc(N2C(=O)N3[C@H](c4cccc(C)c4)[C@@H]4C(=O)N(Cc5ccccc5)C(=O)[C@@H]4[C@]3(C)C2=O)cc1	x	i	-10	x	7.6*	2	18	8.5*
COc1ccc(C2N(c3ccc(Cl)cc3)C(=O)C3CCCN32)cc1 (centres undefined)	-13	i	7	x	13*	-2	-5	3
Cc1noc(C)c1NC(=O)N(C)C[C@H]1Oc2ccc(NC(=O)Nc3ccc(C(F)(F)F)cc3)cc2C(=O)N([C@H](C)CO)C[C@@H]1C	x	x	1	x	1	-5	x	x
O=C(N/N=C/C(Cl)=C/c1ccccc1)c1ccccc1F	-26	i	6	-12	3	1	x	x
Cc1cccc(C(=O)Nc2sc3c(c2C(=O)O)CCC3)c1	-6	i	-11	-1	-3	1	x	x

Source: PubChem BioAssay (several laboratories)
